Rev-RRE block: HIV-1 Rev-RRE binding inhibitors, primary screen, biochemical, FRET, protein-RNA interaction; P05866; Rev peptide-RRE RNA binding; inhibition, % at 8 µM; 97,000 tested, 0.79% active;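 active = inhibition above the screen-wide mean plus 3 SD, cut at about 35% in these data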;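 also: 0% = median DMSO wells and 100% = median Neomycin B control wells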
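Test system: Cy5-tagged RRE RNA duplex with fluorescein-tagged Rev peptide; Probe or stimulus: labelled Rev peptide; Schedule: 5 min preincubation and 15 min binding, 25 °C; Signal: FRET fluorescence readout; Evaluation: % inhibition from 671/540 nm acceptor-to-donor ratio, scaled between controls; Control set: DMSO and neomycin B.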
LYP act: LYP phosphatase activators, primary screen, biochemical, DiFMUP fluorescence, 2 µM; Tyrosine-protein phosphatase non-receptor type 22 (Homo sapiens), Q9Y2R2; recombinant LYP; 0 = plate median, 100 = signal doubled; activation, % at 2 µM; 96,000 tested, 0.11% active;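 active = activation at 2 µM above a set limit, the mean plus 5 SD, cut at about 37% in these data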
Plk1 PBD FP: Plk1 polo box domain binding inhibitors, primary screen, biochemical, fluorescence polarization. Serine/threonine-protein kinase PLK1 (Homo sapiens), P53350. Plk1 PBD phosphopeptide binding. inhibition, %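 (tested at about 20 µM)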. 97,000 tested, 0.13% active. AID 693, 2007; in the data active = inhibition above about 34%, passing the limit was not always enough
Target sequence (P53350 whole entry, looked up, the tested form may be a part): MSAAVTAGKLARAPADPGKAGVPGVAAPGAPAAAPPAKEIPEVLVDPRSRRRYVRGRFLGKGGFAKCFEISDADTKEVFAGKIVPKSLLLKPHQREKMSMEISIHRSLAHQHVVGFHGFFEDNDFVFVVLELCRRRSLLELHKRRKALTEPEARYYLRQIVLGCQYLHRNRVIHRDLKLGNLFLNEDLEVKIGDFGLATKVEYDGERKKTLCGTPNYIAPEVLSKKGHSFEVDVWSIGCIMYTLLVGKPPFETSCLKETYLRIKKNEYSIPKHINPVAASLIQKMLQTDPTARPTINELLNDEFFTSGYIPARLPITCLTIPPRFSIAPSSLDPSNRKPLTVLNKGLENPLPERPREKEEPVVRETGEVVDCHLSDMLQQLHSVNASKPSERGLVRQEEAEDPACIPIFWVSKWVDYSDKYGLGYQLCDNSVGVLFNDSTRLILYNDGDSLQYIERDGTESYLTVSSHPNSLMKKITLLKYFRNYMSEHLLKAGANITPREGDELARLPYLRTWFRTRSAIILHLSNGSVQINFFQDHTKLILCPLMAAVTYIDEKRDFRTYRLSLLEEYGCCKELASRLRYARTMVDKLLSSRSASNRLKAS
PLAP act: PLAP enzyme activators, biochemical, luminescence, HTS; 96,000 tested, 1.2% active; activation fold at 20 µM; purified PLAP enzyme, luminescent substrate read-out; active compounds read high; in the data active = activation fold above about 2
PLK1 inh: human PLK1 kinase inhibitors, primary screen, biochemical, TR-FRET; Serine/threonine-protein kinase PLK1 (Homo sapiens), P53350; recombinant PLK1 kinase, TR-FRET peptide phosphorylation; inhibition, % at 10 µM; 97,000 tested, 0.53% active; AID 619, 2007;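 active = inhibition of 50% or more in the single-concentration screen; inactive = inhibition below 50%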;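 also: 0% = DMSO max control and 100% = H-89 dihydrochloride min control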
LYP inh 2: PTPN22 phosphatase inhibitors, primary screen, biochemical, DiFMUP fluorescence, 2 µM; AID 640, 2007; 96,000 tested, 0.21% active; Tyrosine-protein phosphatase non-receptor type 22 (Homo sapiens), Q9Y2R2; recombinant LYP catalytic domain; inhibition, % at 2 µM;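 active = inhibition at 2 µM at or above a set limit, the screen mean plus 3 SD, cut at about 24% in these data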;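 also: 0% = DMSO with enzyme and 100% = enzyme fully blocked by orthovanadate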
* hit, by the source's call; [ ] = another dose, or the depositor's remark. Most compounds without a hit are left out; they make up all but 2.7% or so of the library.

For Cn1c(=O)c2c(ncn2CC(=O)NC(C)(C)C)n(C)c1=O the results were Rev-RRE block 4.8, LYP act 4.8, Plk1 PBD FP -21.7, PLAP act 1, PLK1 inh -3.9 and LYP inh 2 -8.1.
Screening COc1ccc2nc(SCC(=O)Nc3ccccc3C#N)[nH]c2c1 returned Rev-RRE block 4.9, LYP act -4.9, Plk1 PBD FP 6.8, PLAP act 2.1*, PLK1 inh -0.8 and LYP inh 2 2.7.
Screening CCOC(=O)N1CCC(NC(=O)c2cc3c(-c4ccc(OC)c(OC)c4)nn(C)c3s2)CC1 returned PLAP act 1.
`Cc1ccc(N2CCN(C(=O)CCc3nc4ccccc4[nH]3)CC2)c(C)c1` gave Rev-RRE block 10.0, LYP act -5.4, Plk1 PBD FP -13.7, PLK1 inh -3.2 and LYP inh 2 2.3.
For O=C(Cn1nc(Cc2cccnc2)c2ccccc2c1=O)NCCCN1CCCC1=O the results were Rev-RRE block 7.6, LYP act -0.3, Plk1 PBD FP -11.5, PLAP act 1.2, PLK1 inh -8.5 and LYP inh 2 -2.8.
`CCCc1cc(-c2[nH]ncc2-c2ccc3c(c2)OCCCO3)c(O)cc1O` gave Rev-RRE block 13.4, LYP act -0.3, Plk1 PBD FP -18.6, PLAP act 2.6*, PLK1 inh -4.5 and LYP inh 2 -1.1.
O=c1cc(CO)oc(CN2CCN(c3ccccc3)CC2)c1O was read as Rev-RRE block 10.3, LYP act -8.9, Plk1 PBD FP -6.8, PLAP act 1, PLK1 inh -3.3 and LYP inh 2 8.8.
Screening Cn1c(=O)c(C(=O)Nc2ncccc2O)c(O)c2ccccc21 returned PLAP act 2.2*.
For CCc1nnc(NC(=O)c2cc3ccccc3oc2=O)s1 the results were Rev-RRE block 7.0, LYP act -1.5, Plk1 PBD FP -10.0, PLAP act 1, PLK1 inh -7.2 and LYP inh 2 4.8.
Screening COc1cccc(CSc2nnc(CSc3nc4nc(C)cc(C)n4n3)s2)c1 returned Rev-RRE block 6.1, LYP act -0.4, Plk1 PBD FP 18.5, PLAP act 2.1*, PLK1 inh -16.7 and LYP inh 2 -0.9.
`O=C(c1cccc(C(F)(F)F)c1)N1CCC(O)(CS(=O)(=O)Cc2ccccc2)CC1` gave Rev-RRE block 4.0, LYP act -1.9, Plk1 PBD FP 15.7, PLAP act 1, PLK1 inh 0.1 and LYP inh 2 4.3.
For O=c1oc2ccccc2cc1-c1nc(-c2cccs2)cs1 the results were Rev-RRE block 61.5*, LYP act -2.2, Plk1 PBD FP -8.6, PLAP act 1.3, PLK1 inh -11.3 and LYP inh 2 -0.3.
For CCCN1C(=O)c2cc(C(=O)NC3CCCCCC3)ccc2C1O (stereo not given) the results were Rev-RRE block -1.0, LYP act -6.7, Plk1 PBD FP -10.0, PLAP act 0.9, PLK1 inh 4.7 and LYP inh 2 5.1.
`O=C(Oc1c(Br)cc(C(=S)N2CCOCC2)cc1Br)c1ccc(Cl)cc1` gave Rev-RRE block 5.7, LYP act 3.9, Plk1 PBD FP 15.6, PLAP act 0.9, PLK1 inh 13.1 and LYP inh 2 1.3.
CC1Cc2cc(/C(O)=C3/C(=O)C(=O)N(Cc4ccco4)C3c3cccs3)ccc2O1 (stereo not given) was read as Rev-RRE block -0.2, LYP act 1.5, Plk1 PBD FP -11.2, PLAP act 1, PLK1 inh -18.6 and LYP inh 2 2.6.
For Cc1ccccc1Cn1ccc(NC(=O)CCSc2nc(-c3ccco3)cc(C(F)(F)F)n2)n1 the results were Rev-RRE block 3.5, LYP act -21.2, Plk1 PBD FP 7.6, PLAP act 0.9, PLK1 inh -2.2 and LYP inh 2 24.6*.
`CCN1C(=O)/C(=C/N2CCc3ccccc32)SC1=S` gave Rev-RRE block 17.5, LYP act -0.5, Plk1 PBD FP -21.2, PLAP act 0.8, PLK1 inh -13.1 and LYP inh 2 0.2.
`CCOc1ccc(N(CC(=O)Nc2ccccc2C(=O)NCc2ccco2)S(C)(=O)=O)cc1` gave Rev-RRE block 6.1, LYP act -42.1, Plk1 PBD FP 15.3, PLAP act 1.1, PLK1 inh -8.2 and LYP inh 2 41.2*.
Cc1ccc(CNC(=O)CS(=O)Cc2nc(-c3ccccc3C)oc2C)cc1 (stereo not given) was read as Rev-RRE block 4.4, LYP act -3.7, Plk1 PBD FP 6.3, PLAP act 1.4, PLK1 inh -13.1 and LYP inh 2 0.9.
`C=CCNC(=S)NNC(=O)c1ccc(OC(C)C)cc1` gave Rev-RRE block 9.5, LYP act -3.4, Plk1 PBD FP 8.4, PLAP act 2.4*, PLK1 inh -14.6 and LYP inh 2 5.2.
Screening CN1CCN(c2nc(-c3ccncc3)nc3ccccc23)CC1 returned Rev-RRE block 7.2, LYP act -11.2, Plk1 PBD FP 17.3, PLAP act 1.2, PLK1 inh 53.1* and LYP inh 2 8.3.
For CCOC(=O)C(C)Sc1nnc(-c2c[nH]c3ccccc23)n1C (stereo not given) the results were Rev-RRE block 1.0, LYP act 2.8, Plk1 PBD FP -12.3, PLAP act 1, PLK1 inh -5.8 and LYP inh 2 -6.0.
For Cc1ccccc1C1C(C#N)=C2NC(=O)c3c(sc4c3CCCCC4)N2C2=C1C(=O)CC(C)(C)C2 (stereo not given) the results were Rev-RRE block 39.5*, LYP act 0.6, Plk1 PBD FP -51.3, PLAP act 1.1, PLK1 inh -10.5 and LYP inh 2 1.8.
`c1ccc2[nH]c(NC3=NCCC3)nc2c1` gave Rev-RRE block 6.6, LYP act -10.7, Plk1 PBD FP -0.2, PLAP act 2.1*, PLK1 inh -2.5 and LYP inh 2 8.2.
Screening CCOc1ccccc1OCCCCCc1c(C)n[nH]c1C returned Rev-RRE block 6.8, LYP act -2.7, Plk1 PBD FP -8.4, PLAP act 1.5, PLK1 inh 13.2 and LYP inh 2 0.2.
CCC(c1nnnn1CCc1ccccc1)N(Cc1ccco1)Cc1cc2c(C)ccc(C)c2[nH]c1=O (stereo not given) was read as Rev-RRE block 0.2, LYP act -12.8, Plk1 PBD FP 26.3, PLAP act 1.6, PLK1 inh -3.1 and LYP inh 2 14.9.
`CCc1ccc2nc(NC(=O)c3ccc4c(=O)[nH]c(CN5CCOCC5)nc4c3)sc2c1` gave Rev-RRE block 9.1, LYP act -28.1, Plk1 PBD FP -5.5, PLAP act 2.3*, PLK1 inh -9.1 and LYP inh 2 28.4*.

Compound activity as filed in PubChem.
